Assay [1] has as its target SUMO-activating enzyme (Homo sapiens) (UniProt Q9UBE0+Q9UBT2). The assay is described as follows: Induction of SUMO-E1/E2 (unknown origin) mediated sumoylation of His-RanGap-1 after 30 mins by HTRF assay relative to control. Also on record: concentration or dose not given beside the values. Format: protein-complex assay. For orientation: TR-FRET usually uses a lanthanide donor and a delayed reading to cut background.

The nature of assay [2]: Cytoprotective activity in BGMK cells assessed as reduction in thapsigargin-induced ER stress-mediated cell death by measuring cell viability at 10 uM preincubated for 2 hrs followed by thapsigargin addition measured after 24 hrs by CCK8 assay relative to control. Format: cell-based. The note with it: Chlorocebus aethiops, read-out: Activity. In a few lines: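 BGMK cells subcultured at 1.2×10^4 cells/ml, pretreated with compound 2 h, then thapsigargin 0.15 μM (150 nM) added for 24 h. Cells then washed, fed fresh complete DMEM plus CCK-8 reagent, incubated 2 h, absorbance read as viability. Salubrinal included as positive control; data as mean ± SEM.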

Assay [3] is described as follows: (§1) Cytoprotective activity in rat CSM14.1 cells assessed as reduction in thapsigargin-induced ER stress-mediated cell death preincubated for 2 hrs followed by thapsigargin addition measured after 20 hrs by ATPlite assay. Format: functional, cell-based. In outline:
(§2)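 Rat striatal neuroprogenitor CSM14.1 cells were trypsinized, plated in 96-well plates and held overnight at 32 °C. Cells were pretreated with compound for 2 h, then given thapsigargin in DMEM (15 μM final) for another 20 h. Viability was read as cellular ATP content. Thapsigargin without compound served as the 100% death reference and DMSO without thapsigargin as the 100% viability reference. Dose-response data are given as mean ± SEM.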
On the technique in general: Cellular ATP, detected with luciferase, serves as a proxy for viable cell number.

Assay [4] is filed under the species Rattus norvegicus. The description is as §1. Type of assay: functional, cell-based. In outline: as §2

In assay [1], `O=S(=O)(Nc1cccc2cccnc12)c1ccccc1` showed an Activity of 25%. In assay [2], the viability at 10 µM worked out at 35.2%.

Regarding `CC(=O)Nc1ccc(S(=O)(=O)Nc2cccc3cccnc23)cc1`, the Activity in assay [1] turned out to be 28%. The viability at 10 µM in assay [2] is 53.7%.

Broadly, the EC50 is the concentration at which the effect is half-maximal. Consider `O=S(=O)(Nc1cccc2cccnc12)c1ccc(S(=O)(=O)N2CCCC2)cc1`, for which the Activity was 43% in assay [1] and “Dose-dependent effect” in assay [4]. Besides, the EC50 in assay [3] fell in the range of 1.2 to 9.8 µM. Besides, the viability at 10 µM in assay [2] was 62.4%.

The compound `Cc1cc(C)c2nc(NNC(=O)c3cc(=O)c4ccccc4o3)sc2c1` gave an Activity in assay [1] of 33%. In addition, the viability at 10 µM in assay [2] was found to be 60.3%.

As for `O=C(/C=C/c1ccccc1)NC(NC(=S)Nc1cccc2cccnc12)C(Cl)(Cl)Cl` (centres undefined) [SALUBRINAL], in assay [2], the viability at 10 µM was 47.2%.

`Cc1ccc(S(=O)(=O)Nc2cccc3cccnc23)cc1` came in with an Activity in assay [1] of 29%. For the same compound, the viability at 10 µM in assay [2] is 52%.

Consider `Cc1ccc2sc(NNC(=O)c3cc(=O)c4ccccc4o3)nc2c1C`, for which the Activity in assay [1] is 38%; in assay [4] it was “Dose-dependent effect”. Also, the EC50 in assay [3] was 1.2 to 9.8 µM. The viability at 10 µM in assay [2] turned out to be 54.9%.

Compound `O=C(Nc1nc(-c2ccccn2)cs1)c1ccc(Cl)s1` yielded an Activity in assay [1] of 25%. In addition, the viability at 10 µM in assay [2] was determined as 45.3%.

On to `O=C(Nc1nc(-c2ccccn2)cs1)C1COc2ccccc2O1` (centres undefined), for which the Activity was 53% in assay [1] and “Dose-dependent effect” in assay [4]. The EC50 in assay [3] lay in the range of 1.2 to 9.8 µM. The viability at 10 µM in assay [2] was 81.4%.

With `COc1cccc2sc(NNC(=O)C3COc4ccccc4O3)nc12` (centres undefined), the Activity in assay [1] was 17%. The viability at 10 µM in assay [2] was 38.4%.

Take `O=C(Nc1nc(-c2ccccn2)cs1)c1ccc2c(c1)OCCO2`: the Activity in assay [1] was determined as 20%. Besides, the viability at 10 µM in assay [2] was determined as 54.9%.

For `O=C(Nc1nc(-c2ccccn2)cs1)c1ccc(Br)s1`, the Activity in assay [1] was 37%. The viability at 10 µM in assay [2] is 83.3%.

For the origin of these results see ChEMBL document CHEMBL4184102, “Small molecule SUMOylation activators are novel neuroprotective agents” (Bioorg Med Chem Lett, 2018).
